According to ChEMBL document CHEMBL1142894, “Preparation of 5-aryl-3-alkylthio-l,2,4-triazoles and corresponding sulfones with antiinflammatory-analgesic activity” (Bioorg Med Chem, 2007):
Active and inactive are the calls of the source. The calls are words filed in the database; no cut-off is given here.

Tests used:
[1] = system: Mus musculus; assay: Antiinflammatory activity against carrageenan-induced paw edema in Swiss albino mouse assessed as swelling thickness at 50 mg/kg, po after 90 mins; type: functional
Outline: (§1)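 Oral dosing in 0.5% CMC; vehicle to controls. Then carrageenan (0.5 mg/25 ll, freshly suspended in 154 mM saline) injected into the right hind paw subplantar tissue; saline into the left paw. Right-left footpad thickness difference measured by dial gauge calliper every 90 min over 6 h. Inhibition % is relative to vehicle control. n = 6; mean ± SEM.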

[2] = system: Mus musculus; assay: Inhibition of carrageenan-induced paw edema in Swiss albino mouse at 50 mg/kg, po after 360 mins relative to control; type: functional; conditions: 6 h
Outline: (§2)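 Mice, n = 6 per group. Test agent given orally as a suspension in 0.5% sodium CMC in distilled water; controls received vehicle only. Afterwards, 0.5 mg/25 ll carrageenan in saline (154 mM NaCl) injected subplantar into the right hind paw, saline into the left. Right-minus-left footpad thickness measured by dial gauge caliper every 90 min for 6 h. Inhibition is relative to vehicle-control group means.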

[3] = system: Mus musculus; assay: Antiinflammatory activity against carrageenan-induced paw edema in Swiss albino mouse assessed as swelling thickness at 25 mg/kg, po after 270 mins; type: functional; outline: as §1
[4] = system: Mus musculus; assay: Analgesic activity against p-benzoquinone-induced abdominal constriction in Swiss albino mouse assessed as number of writhings at 200 mg/kg, po; type: functional, Abdomen
Outline: (§3)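 Test samples given orally in 0.5% CMC; vehicle to controls. 60 min later, 2.5% (v/v) p-benzoquinone in distilled water, 0.1 ml/10 g, given i.p. Mice housed singly; writhes counted for 15 min starting 5 min after injection. Activity is % change from vehicle controls. n = 6; mean ± SEM.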

[5] = system: Mus musculus; assay: Antiinflammatory activity against carrageenan-induced paw edema in Swiss albino mouse assessed as swelling thickness at 50 mg/kg, po after 180 mins; type: functional; outline: as §1
[6] = system: Mus musculus; assay: Antiinflammatory activity against carrageenan-induced paw edema in Swiss albino mouse assessed as swelling thickness at 200 mg/kg, po after 180 mins; type: functional; outline: as §1
[7] = system: Mus musculus; assay: Inhibition of carrageenan-induced paw edema in Swiss albino mouse at 100 mg/kg, po after 90 mins relative to control; type: functional; conditions: 1.5 h; outline: as §1
[8] = system: Mus musculus; assay: Inhibition of carrageenan-induced paw edema in Swiss albino mouse at 100 mg/kg, po after 180 mins relative to control; type: functional; conditions: 3 h; outline: as §1
[9] = system: Mus musculus; assay: Antiinflammatory activity against carrageenan-induced paw edema in Swiss albino mouse assessed as swelling thickness at 100 mg/kg, po after 360 mins; type: functional; outline: as §1
[10] = system: Mus musculus; assay: Antiinflammatory activity against carrageenan-induced paw edema in Swiss albino mouse assessed as swelling thickness at 200 mg/kg, po after 90 mins; type: functional; outline: as §1
[11] = system: Mus musculus; assay: Antiinflammatory activity against carrageenan-induced paw edema in Swiss albino mouse assessed as swelling thickness at 200 mg/kg, po after 270 mins; type: functional; outline: as §1
[12] = system: Mus musculus; assay: Gastric-ulcerogenic effect in Swiss albino mouse assessed as lesions at 100 mg/kg, po; type: functional, organism-based; set-up: dose 100 mg/kg
Outline: (§4)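 Mice killed under deep ether anesthesia 3 h after the writhing test; the oral dose in 0.5% CMC was the one used in that test. Stomachs removed, opened along the great curvature and examined under a dissecting microscope for lesions or bleeding. Reported as ratio of ulceration; n = 6.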

[13] = system: Mus musculus; assay: Gastric-ulcerogenic effect in Swiss albino mouse assessed as lesions at 50 mg/kg, po; type: functional, organism-based; set-up: dose 50 mg/kg; outline: as §4
[14] = system: Mus musculus; assay: Inhibition of carrageenan-induced paw edema in Swiss albino mouse at 25 mg/kg, po after 270 mins relative to control; type: functional; conditions: 4.5 h; outline: as §1
[15] = system: Mus musculus; assay: Antiinflammatory activity against carrageenan-induced paw edema in Swiss albino mouse assessed as swelling thickness at 50 mg/kg, po after 360 mins; type: functional; outline: as §1
[16] = system: Mus musculus; assay: Inhibition of p-benzoquinone-induced writhing in Swiss albino mouse at 25 mg/kg, po relative to control; type: functional
Outline: (§5)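 Mice, n = 6 per group, dosed orally with a suspension in 0.5% sodium CMC. 60 min later, 0.1 ml/10 g of 2.5% […] p-benzoquinone in distilled water given ip. Abdominal writhes counted per animal for 15 min, starting 5 min after injection. Expressed as % change in mean writhing count versus vehicle controls.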

[17] = system: Mus musculus; assay: Gastric-ulcerogenic effect in Swiss albino mouse assessed as lesions at 25 mg/kg, po; type: functional, organism-based; set-up: dose 25 mg/kg; outline: as §4
[18] = system: Mus musculus; assay: Gastric-ulcerogenic effect in Swiss albino mouse assessed as lesions at 200 mg/kg, po; type: functional, organism-based; set-up: dose 200 mg/kg; outline: as §4
[19] = system: Mus musculus; assay: Inhibition of p-benzoquinone-induced writhing in Swiss albino mouse at 50 mg/kg, po relative to control; type: functional; outline: as §5
[20] = system: Mus musculus; assay: Inhibition of p-benzoquinone-induced writhing in Swiss albino mouse at 200 mg/kg, po relative to control; type: functional; outline: as §5
[21] = system: Mus musculus; assay: Antiinflammatory activity against carrageenan-induced paw edema in Swiss albino mouse assessed as swelling thickness at 100 mg/kg, po after 90 mins; type: functional; outline: as §1
[22] = system: Mus musculus; assay: Antiinflammatory activity against carrageenan-induced paw edema in Swiss albino mouse assessed as swelling thickness at 100 mg/kg, po after 270 mins; type: functional; outline: as §1
[23] = system: Mus musculus; assay: Inhibition of p-benzoquinone-induced writhing in Swiss albino mouse at 100 mg/kg, po relative to control; type: functional; outline: as §5
[24] = system: Mus musculus; assay: Antiinflammatory activity against carrageenan-induced paw edema in Swiss albino mouse assessed as swelling thickness at 100 mg/kg, po after 180 mins; type: functional; outline: as §1
[25] = system: Mus musculus; assay: Inhibition of carrageenan-induced paw edema in Swiss albino mouse at 25 mg/kg, po after 90 mins relative to control; type: functional; conditions: 1.5 h; outline: as §1
[26] = system: Mus musculus; assay: Inhibition of carrageenan-induced paw edema in Swiss albino mouse at 25 mg/kg, po after 360 mins relative to control; type: functional; conditions: 6 h; outline: as §1
[27] = system: Mus musculus; assay: Analgesic activity against p-benzoquinone-induced abdominal constriction in Swiss albino mouse assessed as number of writhings at 50 mg/kg, po; type: functional, Abdomen; outline: as §3
[28] = system: Mus musculus; assay: Inhibition of carrageenan-induced paw edema in Swiss albino mouse at 100 mg/kg, po after 360 mins relative to control; type: functional; conditions: 6 h; outline: as §1
[29] = system: Mus musculus; assay: Inhibition of carrageenan-induced paw edema in Swiss albino mouse at 50 mg/kg, po after 90 mins relative to control; type: functional; conditions: 1.5 h; outline: as §2
[30] = system: Mus musculus; assay: Inhibition of carrageenan-induced paw edema in Swiss albino mouse at 100 mg/kg, po after 270 mins relative to control; type: functional; conditions: 4.5 h; outline: as §1
[31] = system: Mus musculus; assay: Analgesic activity against p-benzoquinone-induced abdominal constriction in Swiss albino mouse assessed as number of writhings at 25 mg/kg, po; type: functional, Abdomen; outline: as §3
[32] = system: Mus musculus; assay: Antiinflammatory activity against carrageenan-induced paw edema in Swiss albino mouse assessed as swelling thickness at 25 mg/kg, po after 360 mins; type: functional; outline: as §1
[33] = system: Mus musculus; assay: Antiinflammatory activity against carrageenan-induced paw edema in Swiss albino mouse assessed as swelling thickness at 50 mg/kg, po after 270 mins; type: functional; outline: as §1
[34] = system: Mus musculus; assay: Analgesic activity against p-benzoquinone-induced abdominal constriction in Swiss albino mouse assessed as number of writhings at 100 mg/kg, po; type: functional, Abdomen; outline: as §3
[35] = system: Mus musculus; assay: Antiinflammatory activity against carrageenan-induced paw edema in Swiss albino mouse assessed as swelling thickness at 25 mg/kg, po after 90 mins; type: functional; outline: as §1
[36] = system: Mus musculus; assay: Inhibition of carrageenan-induced paw edema in Swiss albino mouse at 25 mg/kg, po after 180 mins relative to control; type: functional; conditions: 3 h; outline: as §1
[37] = system: Mus musculus; assay: Inhibition of carrageenan-induced paw edema in Swiss albino mouse at 50 mg/kg, po after 270 mins relative to control; type: functional; conditions: 4.5 h; outline: as §2
[38] = system: Mus musculus; assay: Inhibition of carrageenan-induced paw edema in Swiss albino mouse at 50 mg/kg, po after 180 mins relative to control; type: functional; conditions: 3 h; outline: as §1
[39] = system: Mus musculus; assay: Antiinflammatory activity against carrageenan-induced paw edema in Swiss albino mouse assessed as swelling thickness at 25 mg/kg, po after 180 mins; type: functional; outline: as §1
[40] = system: Mus musculus; assay: Antiinflammatory activity against carrageenan-induced paw edema in Swiss albino mouse assessed as swelling thickness at 200 mg/kg, po after 360 mins; type: functional; outline: as §1

SMILES: CSc1nnc(-c2ccc(Cl)cc2)[nH]1
- Activity [1]: 37.4 10^-2mm
- inhibition in vivo at 50 mg/kg [2]: 34.6%
- Activity [3]: 51.5 10^-2mm
- Activity [4]: 43.3
- Activity [5]: 41.2 10^-2mm
- Activity [6]: 61.2 10^-2mm
- inhibition in vivo at 100 mg/kg [7]: 24.1%
- inhibition in vivo at 100 mg/kg [8]: 25.6%
- Activity [9]: 48 10^-2mm
- Activity [10]: 54.7 10^-2mm
- Activity [11]: 65.9 10^-2mm
- Activity [12]: Active
- Activity [13]: Active
- inhibition in vivo at 25 mg/kg [14]: 20.5%
- Activity [15]: 47.1 10^-2mm
- inhibition in vivo at 25 mg/kg [16]: 13%
- Activity [17]: Active
- Activity [18]: Active
- inhibition in vivo at 50 mg/kg [19]: 33.7%
- inhibition in vivo at 200 mg/kg [20]: 15.8%
- Activity [21]: 34 10^-2mm
- Activity [22]: 43 10^-2mm
- inhibition in vivo at 100 mg/kg [23]: 27.9%
- Activity [24]: 38.3 10^-2mm
- inhibition in vivo at 25 mg/kg [25]: 18.2%
- inhibition in vivo at 25 mg/kg [26]: 18.2%
- Activity [27]: 34.1
- inhibition in vivo at 100 mg/kg [28]: 30.2%
- inhibition in vivo at 50 mg/kg [29]: 29.7%
- inhibition in vivo at 100 mg/kg [30]: 26.9%
- Activity [31]: 44.7
- Activity [32]: 58.9 10^-2mm
- Activity [33]: 42.2 10^-2mm
- Activity [34]: 34.1
- Activity [35]: 43.5 10^-2mm
- inhibition in vivo at 25 mg/kg [36]: 17.7%
- inhibition in vivo at 50 mg/kg [37]: 34.9%
- inhibition in vivo at 50 mg/kg [38]: 30.6%
- Activity [39]: 48.9 10^-2mm
- Activity [40]: 76.8 10^-2mm
